Experiment [1] deals with Calcium/calmodulin-dependent protein kinase type 1G (Homo sapiens) (UniProt Q96NX5). Description: Binding affinity to wild-type human partial length CAMK1G (M1 to A342 residues) expressed in bacterial expression system assessed as residual binding level at 1 uM by Kinomescan method relative to control.
Experiment [2] concerns Phosphatidylinositol 4,5-bisphosphate 3-kinase catalytic subunit alpha isoform (Homo sapiens), P42336 [M1043I]. Description: Binding affinity to human partial length PIK3CA M1043I mutant (R108 to N1068 residues) expressed in mammalian expression system assessed as residual binding level at 1 uM by Kinomescan method relative to control. An outline of the steps: (§1)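 KinomeScan active site-directed competition binding panel (468 kinases), compound tested at 1 μM. Result expressed as remaining kinase signal versus DMSO control (percent of control).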

Experiment [3] has as its target Tyrosine-protein kinase CSK (Homo sapiens) (UniProt P41240). Description: Binding affinity to wild-type human full length CSK (M1 to L450 residues) expressed in bacterial expression system assessed as residual binding level at 1 uM by Kinomescan method relative to control. An outline of the steps:
(§2)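 KinomeScan, an active site-directed competition binding panel of 468 kinases. The test compound was at 1 μM. The readout is remaining kinase binding as a percentage of the DMSO control. Scores above 35% were treated as weak binding and not listed.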

Experiment [4] deals with Serine/threonine-protein kinase DCLK1 (Homo sapiens) (UniProt O15075). Description: Binding affinity to wild-type human partial length DCAMKL1 (L270 to A662 residues) expressed in mammalian expression system assessed as residual binding level at 1 uM by Kinomescan method relative to control.
For experiment [5], the target named is Cyclin-dependent kinase 16 (Homo sapiens) (UniProt Q00536). Description: Binding affinity to wild-type human partial length PCTK1 (G160 to A474 residues) expressed in mammalian expression system assessed as residual binding level at 1 uM by Kinomescan method relative to control.
The target of experiment [6] is Glycogen synthase kinase-3 beta (Homo sapiens) (UniProt P49841). Description: Binding affinity to wild-type human full length GSK3B (M1 to T433 residues) expressed in mammalian expression system assessed as residual binding level at 1 uM by Kinomescan method relative to control. An outline of the steps: as §2
Experiment [7] deals with Tyrosine-protein kinase Lck (Homo sapiens) (UniProt P06239). Description: Binding affinity to wild-type human partial length LCK (R207 to P509 residues) expressed in bacterial expression system assessed as residual binding level at 1 uM by Kinomescan method relative to control. An outline of the steps:
(§3)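 Active-site-directed competition binding panel of 468 kinases (KinomeScan), compound at 1 μM. The read-out is kinase remaining bound, given as a percentage of the DMSO control. […]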

The target of experiment [8] is Bone morphogenetic protein receptor type-2 (Homo sapiens) (UniProt Q13873). Description: Binding affinity to wild-type human partial length BMPR2 (R179 to Q526 residues) expressed in mammalian expression system assessed as residual binding level at 1 uM by Kinomescan method relative to control.
Experiment [9] has as its target Tyrosine-protein kinase HCK (Homo sapiens, UniProt P08631). Description: Binding affinity to wild-type human full length HCK (M22 to P526 residues) expressed in bacterial expression system assessed as residual binding level at 1 uM by Kinomescan method relative to control. An outline of the steps:
as §2

For experiment [10], the target named is Interleukin-1 receptor-associated kinase 3 (Homo sapiens) (UniProt Q9Y616). Description: Binding affinity to wild-type human partial length IRAK3 (V147 to E596 residues) expressed in bacterial expression system assessed as residual binding level at 1 uM by Kinomescan method relative to control.
The target of experiment [11] is Tyrosine-protein kinase BTK (Homo sapiens) (UniProt Q06187). Description: Binding affinity to wild-type human full length BTK (M1 to S659 residues) expressed in mammalian expression system assessed as residual binding level at 1 uM by Kinomescan method relative to control. An outline of the steps:
as §2

Experiment [12] concerns the target SNF-related serine/threonine-protein kinase (Homo sapiens) (UniProt Q9NRH2). Description: Binding affinity to wild-type human partial length SNRK (M1 to E339 residues) expressed in mammalian expression system assessed as residual binding level at 1 uM by Kinomescan method relative to control.
Experiment [13] concerns the target Mitogen-activated protein kinase 7 (Homo sapiens) (UniProt Q13164). Description: Binding affinity to wild-type human partial length ERK5 (M1 to A409 residues) expressed in bacterial expression system assessed as residual binding level at 1 uM by Kinomescan method relative to control.
Experiment [14] deals with Serine/threonine-protein kinase PAK 6 (Homo sapiens) (UniProt Q9NQU5). Description: Binding affinity to wild-type human partial length PAK6 (N298 to C681 residues) expressed in bacterial expression system assessed as residual binding level at 1 uM by Kinomescan method relative to control. An outline of the steps:
as §3

The target in experiment [15] is SRSF protein kinase 3 (Homo sapiens) (UniProt Q9UPE1). Description: Binding affinity to wild-type human partial length SRPK3 (P41 to P567 residues) expressed in bacterial expression system assessed as residual binding level at 1 uM by Kinomescan method relative to control.
Experiment [16] deals with MAP kinase-interacting serine/threonine-protein kinase 1 (Homo sapiens) (UniProt Q9BUB5). Description: Binding affinity to wild-type human full length MKNK1 (M1 to L424 residues) expressed in mammalian expression system assessed as residual binding level at 1 uM by Kinomescan method relative to control. An outline of the steps:
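Active-site-directed competition binding panel (KinomeScan) covering 468 kinases. Test agent was screened at 1 μM. The read-out is the remaining kinase signal expressed relative to a DMSO control. Scores above 35%, taken as weak binding, were not reported.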

Experiment [17] relates to Phosphatidylinositol 4,5-bisphosphate 3-kinase catalytic subunit alpha isoform (Homo sapiens), P42336 [Q546K]. Description: Binding affinity to human partial length PIK3CA Q546K mutant (R108 to N1068 residues) expressed in mammalian expression system assessed as residual binding level at 1 uM by Kinomescan method relative to control. An outline of the steps:
as §1

For experiment [18], the target named is Beta-adrenergic receptor kinase 1 (Homo sapiens) (UniProt P25098). Description: Binding affinity to wild-type human full length GRK2 (M1 to L689 residues) expressed in mammalian expression system assessed as residual binding level at 1 uM by Kinomescan method relative to control. An outline of the steps:
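Active-site-directed KinomeScan competition binding panel covering 468 kinases, compound tested at 1 μM. Each readout is the kinase signal remaining with compound, expressed as a percentage of the DMSO control. […]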

The target of experiment [19] is Serine/threonine-protein kinase PRP4 homolog (Homo sapiens) (UniProt Q13523). Description: Binding affinity to wild-type human partial length PRP4 (D657 to I1007 residues) expressed in bacterial expression system assessed as residual binding level at 1 uM by Kinomescan method relative to control. An outline of the steps: as §3
In experiment [20] the test system is Epidermal growth factor receptor (Homo sapiens), P00533 [UNDEFINED MUTATION]. Description: Binding affinity to human partial length EGFR L747-E749del/A750P mutant expressed in bacterial expression system assessed as residual binding level at 1 uM by Kinomescan method relative to control. An outline of the steps: as §1
For experiment [21], the target named is Tyrosine-protein kinase Fes/Fps (Homo sapiens) (UniProt P07332). Description: Binding affinity to wild-type human partial length FES (I527 to R822 residues) expressed in bacterial expression system assessed as residual binding level at 1 uM by Kinomescan method relative to control.

Chain of Serine/threonine-protein kinase DCLK1 (Homo sapiens) (O15075 whole entry, the tested form may be a part): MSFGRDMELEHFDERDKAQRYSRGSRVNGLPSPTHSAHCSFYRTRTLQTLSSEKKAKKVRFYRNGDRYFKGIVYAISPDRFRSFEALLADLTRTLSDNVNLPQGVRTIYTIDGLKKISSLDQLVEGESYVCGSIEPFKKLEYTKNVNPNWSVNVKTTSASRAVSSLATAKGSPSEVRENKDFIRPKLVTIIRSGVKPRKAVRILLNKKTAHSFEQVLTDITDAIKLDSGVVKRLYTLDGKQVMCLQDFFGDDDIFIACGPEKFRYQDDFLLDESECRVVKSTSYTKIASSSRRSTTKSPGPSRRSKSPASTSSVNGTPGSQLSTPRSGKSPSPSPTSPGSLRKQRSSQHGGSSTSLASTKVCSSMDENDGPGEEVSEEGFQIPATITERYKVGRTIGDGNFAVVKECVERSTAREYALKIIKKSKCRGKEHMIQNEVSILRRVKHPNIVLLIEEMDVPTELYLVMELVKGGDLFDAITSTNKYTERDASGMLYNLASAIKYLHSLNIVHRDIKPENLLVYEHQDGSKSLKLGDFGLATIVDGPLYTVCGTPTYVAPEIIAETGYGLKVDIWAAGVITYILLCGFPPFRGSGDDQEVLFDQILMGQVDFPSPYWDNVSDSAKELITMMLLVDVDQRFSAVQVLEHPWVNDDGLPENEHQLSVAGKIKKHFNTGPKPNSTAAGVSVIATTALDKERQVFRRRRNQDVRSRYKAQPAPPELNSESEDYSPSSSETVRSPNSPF
Chain of Tyrosine-protein kinase Lck (Homo sapiens) (P06239 2-509 limits assumed): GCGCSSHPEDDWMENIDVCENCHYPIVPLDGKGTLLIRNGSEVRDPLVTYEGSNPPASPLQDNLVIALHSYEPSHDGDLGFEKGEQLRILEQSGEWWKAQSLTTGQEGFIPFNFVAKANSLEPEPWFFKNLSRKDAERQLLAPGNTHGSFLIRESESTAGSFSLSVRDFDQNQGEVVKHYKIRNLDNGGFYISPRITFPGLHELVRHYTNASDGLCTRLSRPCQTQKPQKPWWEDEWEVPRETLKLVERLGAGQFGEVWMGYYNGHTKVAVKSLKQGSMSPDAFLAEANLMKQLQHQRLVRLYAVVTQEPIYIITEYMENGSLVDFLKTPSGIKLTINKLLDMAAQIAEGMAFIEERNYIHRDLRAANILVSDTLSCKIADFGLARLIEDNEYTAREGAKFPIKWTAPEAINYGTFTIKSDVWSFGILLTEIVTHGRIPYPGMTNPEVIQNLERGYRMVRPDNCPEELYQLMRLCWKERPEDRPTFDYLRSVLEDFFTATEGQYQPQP
Chain of Bone morphogenetic protein receptor type-2 (Homo sapiens) (Q13873 whole entry, the tested form may be a part): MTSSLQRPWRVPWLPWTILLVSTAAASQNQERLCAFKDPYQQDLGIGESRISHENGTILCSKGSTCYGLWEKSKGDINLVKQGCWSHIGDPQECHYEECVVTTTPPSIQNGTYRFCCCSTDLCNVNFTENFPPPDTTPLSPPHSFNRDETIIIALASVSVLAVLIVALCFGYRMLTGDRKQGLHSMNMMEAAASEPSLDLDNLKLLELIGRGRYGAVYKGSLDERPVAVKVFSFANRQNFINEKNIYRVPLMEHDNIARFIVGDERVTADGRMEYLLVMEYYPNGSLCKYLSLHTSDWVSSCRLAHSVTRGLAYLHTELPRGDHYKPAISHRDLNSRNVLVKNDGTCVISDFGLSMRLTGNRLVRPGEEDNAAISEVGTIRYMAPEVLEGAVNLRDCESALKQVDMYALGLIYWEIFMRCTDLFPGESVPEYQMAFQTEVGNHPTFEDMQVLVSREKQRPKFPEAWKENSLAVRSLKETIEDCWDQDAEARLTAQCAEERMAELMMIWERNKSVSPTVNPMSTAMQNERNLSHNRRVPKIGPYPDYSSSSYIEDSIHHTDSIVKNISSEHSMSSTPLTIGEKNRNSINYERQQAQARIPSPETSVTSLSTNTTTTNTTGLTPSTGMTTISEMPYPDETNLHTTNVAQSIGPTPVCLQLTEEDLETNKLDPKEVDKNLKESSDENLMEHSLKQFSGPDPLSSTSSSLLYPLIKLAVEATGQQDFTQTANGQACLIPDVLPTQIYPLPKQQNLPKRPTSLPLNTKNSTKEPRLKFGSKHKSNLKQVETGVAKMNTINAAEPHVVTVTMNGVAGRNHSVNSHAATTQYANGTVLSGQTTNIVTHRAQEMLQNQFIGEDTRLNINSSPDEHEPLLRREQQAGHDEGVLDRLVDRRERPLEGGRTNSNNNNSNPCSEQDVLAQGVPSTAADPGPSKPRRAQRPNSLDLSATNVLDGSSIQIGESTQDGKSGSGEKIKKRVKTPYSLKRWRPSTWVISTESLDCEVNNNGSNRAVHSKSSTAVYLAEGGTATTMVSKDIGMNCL
Chain of Interleukin-1 receptor-associated kinase 3 (Homo sapiens) (Q9Y616 whole entry, the tested form may be a part): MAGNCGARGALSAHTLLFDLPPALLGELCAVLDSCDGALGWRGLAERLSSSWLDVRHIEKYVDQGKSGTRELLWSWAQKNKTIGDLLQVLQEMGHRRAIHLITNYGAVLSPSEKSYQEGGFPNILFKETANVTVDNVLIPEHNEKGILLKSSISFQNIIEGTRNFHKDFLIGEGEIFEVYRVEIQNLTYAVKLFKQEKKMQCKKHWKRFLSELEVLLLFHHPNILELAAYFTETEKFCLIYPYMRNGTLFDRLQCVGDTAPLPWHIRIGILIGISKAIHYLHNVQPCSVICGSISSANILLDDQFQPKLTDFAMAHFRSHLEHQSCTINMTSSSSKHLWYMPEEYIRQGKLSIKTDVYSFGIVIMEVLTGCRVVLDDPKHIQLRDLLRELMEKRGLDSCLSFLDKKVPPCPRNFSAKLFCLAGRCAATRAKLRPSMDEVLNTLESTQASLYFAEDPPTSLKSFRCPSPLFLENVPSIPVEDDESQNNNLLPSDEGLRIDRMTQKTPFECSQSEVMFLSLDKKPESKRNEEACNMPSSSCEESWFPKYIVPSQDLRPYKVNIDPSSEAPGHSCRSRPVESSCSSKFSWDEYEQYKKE
Chain of Serine/threonine-protein kinase PAK 6 (Homo sapiens) (Q9NQU5 whole entry, looked up, the tested form may be a part): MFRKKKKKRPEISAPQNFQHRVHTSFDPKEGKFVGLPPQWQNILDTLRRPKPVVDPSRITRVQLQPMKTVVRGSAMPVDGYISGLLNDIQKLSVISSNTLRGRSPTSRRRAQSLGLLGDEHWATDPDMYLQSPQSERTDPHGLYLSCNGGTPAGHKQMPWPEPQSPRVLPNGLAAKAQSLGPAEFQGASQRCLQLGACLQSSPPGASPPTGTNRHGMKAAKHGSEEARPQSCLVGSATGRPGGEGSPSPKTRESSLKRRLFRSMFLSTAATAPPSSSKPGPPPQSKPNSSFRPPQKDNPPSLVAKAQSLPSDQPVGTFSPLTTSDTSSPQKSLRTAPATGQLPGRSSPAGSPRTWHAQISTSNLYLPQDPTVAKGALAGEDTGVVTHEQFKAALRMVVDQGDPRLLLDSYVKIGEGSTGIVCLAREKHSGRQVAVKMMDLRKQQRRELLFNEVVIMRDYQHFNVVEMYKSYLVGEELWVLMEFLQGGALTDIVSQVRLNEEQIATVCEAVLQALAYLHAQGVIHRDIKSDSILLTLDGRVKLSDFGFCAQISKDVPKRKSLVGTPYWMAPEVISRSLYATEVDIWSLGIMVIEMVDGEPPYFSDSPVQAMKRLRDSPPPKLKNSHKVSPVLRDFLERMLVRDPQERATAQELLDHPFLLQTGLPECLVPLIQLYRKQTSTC
Chain of SNF-related serine/threonine-protein kinase (Homo sapiens) (Q9NRH2 whole entry, the tested form may be a part): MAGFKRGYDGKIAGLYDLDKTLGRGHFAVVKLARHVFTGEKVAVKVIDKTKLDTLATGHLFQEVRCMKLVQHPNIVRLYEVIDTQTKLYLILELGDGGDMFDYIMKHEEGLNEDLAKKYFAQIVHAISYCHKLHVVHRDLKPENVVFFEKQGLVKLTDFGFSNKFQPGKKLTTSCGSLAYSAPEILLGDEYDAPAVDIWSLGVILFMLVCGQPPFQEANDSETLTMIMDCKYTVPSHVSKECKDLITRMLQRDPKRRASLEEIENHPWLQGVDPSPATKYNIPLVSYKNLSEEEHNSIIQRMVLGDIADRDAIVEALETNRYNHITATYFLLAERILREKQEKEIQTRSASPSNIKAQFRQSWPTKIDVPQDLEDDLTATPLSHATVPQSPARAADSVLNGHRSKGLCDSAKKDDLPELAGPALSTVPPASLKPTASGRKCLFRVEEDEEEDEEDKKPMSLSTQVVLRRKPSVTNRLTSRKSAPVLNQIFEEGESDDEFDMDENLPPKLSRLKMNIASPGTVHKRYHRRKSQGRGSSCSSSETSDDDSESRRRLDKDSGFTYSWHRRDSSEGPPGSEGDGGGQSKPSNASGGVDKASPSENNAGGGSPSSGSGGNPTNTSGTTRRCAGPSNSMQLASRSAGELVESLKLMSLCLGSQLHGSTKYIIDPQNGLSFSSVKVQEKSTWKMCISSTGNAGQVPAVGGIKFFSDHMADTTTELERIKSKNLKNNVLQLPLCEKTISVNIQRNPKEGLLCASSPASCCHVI
Chain of Tyrosine-protein kinase CSK (Homo sapiens) (P41240 2-450 limits assumed): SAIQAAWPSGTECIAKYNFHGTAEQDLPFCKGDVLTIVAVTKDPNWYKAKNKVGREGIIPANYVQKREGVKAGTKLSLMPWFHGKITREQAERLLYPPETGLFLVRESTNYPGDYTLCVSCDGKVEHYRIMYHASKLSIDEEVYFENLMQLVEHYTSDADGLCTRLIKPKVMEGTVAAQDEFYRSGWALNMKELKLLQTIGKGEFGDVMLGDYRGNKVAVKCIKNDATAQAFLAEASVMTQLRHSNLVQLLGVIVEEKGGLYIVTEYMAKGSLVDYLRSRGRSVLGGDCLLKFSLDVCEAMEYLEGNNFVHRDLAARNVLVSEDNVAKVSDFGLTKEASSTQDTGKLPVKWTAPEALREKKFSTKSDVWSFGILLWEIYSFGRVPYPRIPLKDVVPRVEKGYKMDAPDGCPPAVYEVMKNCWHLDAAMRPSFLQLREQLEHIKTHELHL

Regarding `C=CC(=O)Nc1ccccc1Nc1nc(Nc2ccc(N3CCN(C)CC3)cc2)ncc1C(=O)Nc1c(C)cccc1Cl`, the Activity in experiment [1] was 100%; in experiment [2], 100%; in experiment [3] it was 1.3%; in experiment [4] it was 100%; in experiment [5], 100%; in [6] it was 98%. The Activity in experiment [7] was determined as 0.25%; in experiment [8], 100%; in [9], 0.8%; in experiment [10], 100%; in [11], 0.1%; in experiment [12] it was 100%. For the same molecule, the Activity in experiment [13] was 92%; in experiment [14] it was 81%; in experiment [15], 100%; in experiment [16], 92%; in experiment [17], 100%; in experiment [18], 85%. The Activity was 81% in [19], 66% in experiment [20] and 100% in experiment [21].

Source of the values: ChEMBL document CHEMBL4354843, “Structure-Based Design of a Potent and Selective Covalent Inhibitor for SRC Kinase That Targets a P-Loop Cysteine” (J Med Chem, 2020).
